procasp7 counter – counter-screen for procaspase-3 activators: activators of human procaspase-7 | P55210 | recombinant procaspase-7, Ac-DEVD-pNA absorbance 405 nm; D23A/D198A/D206A triple mutant, cannot self-cleave; scale: DMSO 0, 5 µM enzyme 100 | activation, % at 8.5 µM | 0.093% of 330,000 active | AID 463210;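 active = percent activation above the screen-wide mean plus 3 SD, cut at about 25% in these data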
Target sequence (P55210 whole entry D23A/D198A/D206A): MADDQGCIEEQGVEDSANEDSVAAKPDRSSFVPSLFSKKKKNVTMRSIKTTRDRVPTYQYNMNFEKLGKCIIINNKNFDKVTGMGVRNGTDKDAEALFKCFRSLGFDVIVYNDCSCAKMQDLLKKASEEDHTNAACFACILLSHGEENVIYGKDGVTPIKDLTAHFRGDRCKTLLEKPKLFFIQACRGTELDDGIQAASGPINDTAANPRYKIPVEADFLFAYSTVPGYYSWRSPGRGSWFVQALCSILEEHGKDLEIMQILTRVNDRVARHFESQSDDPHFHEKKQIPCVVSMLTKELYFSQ
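System: Procaspase-7 triple mutant (PC-7 D3A); measure: % activation from two-timepoint absorbance difference, scaled to controls; times: 1 h compound preincubation, 2 h substrate cleavage, 25 °C; also added: Ac-DEVD-pNA substrate, 400 µM as added; measured by: Epi-absorbance of released pNA at 405 nm, two timepoints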
GRIN3A LBD mod – modulators (binders) of human NR3A ligand-binding domain; NR3A LBD differential scanning fluorimetry, Tm shift; 0% = protein alone, 100% = glycine-bound protein; Tm shift relative to glycine control, % at 25 µM; 2.5% of 340,000 active; AID 1259313;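 active = melting temperature shift of at least 10% of the positive control shift, at one fixed dose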
MPTP inh – permeability transition pore inhibition | isolated mouse mitochondria, Ca2+ swelling absorbance, 30 min | AID 602449 | inhibition, % at 10 µM | 1.4% of 360,000 active;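 active = inhibition of 50% or more, scaled per plate between neutral and stimulator controls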;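 note: 0% = DMSO wells given calcium and 100% = 1 mM EGTA wells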
aDG glyco act – increases alpha dystroglycan glycosylation. 0.22% of 360,000 active. Pro5-aDG cells, alpha-DG glycosylation AlphaScreen (IIH6); 0% Pro5, 100% B10-LARGE cell signal. activation, % at 10 µM;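 active = activation of at least 8% versus controls, or a plate z-score of at least 8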;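 note: Pro5 are CHO cells carrying HIG-tagged alpha-DG that lacks glycosylation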
proCasp3 act – activators of human procaspase-3; P42574; recombinant procaspase-3 D3A, Ac-DEVD-pNA absorbance 405 nm; activation, % at 8.5 µM; 0.11% of 330,000 active; AID 463141;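 active = activation above the mean of all tested compounds plus 3 SD, cut at about 21% in these data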;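 note: 0% = DMSO alone and 100% = DMSO wells spiked with extra 5 µM PC-3 D3A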
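Test system: Procaspase-3 D3A mutant; medium: Zinc-free HEPES/NaCl buffer with 0.01% Triton X-100 at pH 7.4; reagent: DEVD-pNA substrate; doses: one concentration, 8.5 µM nominal, 0.8% DMSO; times: 1 h preincubation plus 2 h reaction at 25 °C; signal: Epi-absorbance at 405 nm of released p-nitroaniline, 0 and 120 min; replicates: singlicate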
Numbers without * were called inactive; / = not tested or not shown. This is a sample that favours compounds with a hit; in the whole collection about 3.7% have one here.

SMILES	procasp7 counter	GRIN3A LBD mod	MPTP inh	aDG glyco act	proCasp3 act
CC(C)CN(CC(C)C)C(=O)Nc1cccc([N+](=O)[O-])c1	7	2	0	0	8
O=C(N/N=C/c1ccc2c(c1)OCO2)c1ccc(COCC(F)(F)C(F)F)cc1	11	-8	1	0	-4
CCOC(=O)c1ccc(NC(=O)c2nc[nH]c2C(=O)NCCNC(=O)c2[nH]cnc2C(=O)Nc2ccc(C(=O)OCC)cc2)cc1	5	15*	5	0	-2
CCSc1nc2c(c(=O)[nH]c(=O)n2C)n1C/C=C(/C)Cl	3	-1	0	0	5
CC(=O)CS(=O)(=O)c1ccc(Oc2ccc(S(=O)(=O)CC(C)=O)cc2)cc1	1	0	0	0	-2
CSc1nc2ccc(NC(=O)c3cc4ccccc4o3)cc2s1	-2	19*	10	0	-1
CSCC[C@H](NC(=O)c1ccc(OCC2CCCO2)cc1)c1nc2ccccc2[nH]1 (some centres not stated)	6	-1	-1	0	8
COc1ccc(-c2csc(NC(=O)CN3C(=O)CCC3=O)n2)c(OC)c1	9	18*	0	0	3
COc1ccc(Nc2ncnc3sccc23)cc1OC	-1	-3	0	0	-3
O=C(Nc1ccsn1)c1ccc(Cl)cc1Cl	-1	10*	-1	0	-9
COc1ccc(-c2csc(NC(=O)CN3C(=O)CCC3=O)n2)cc1	4	-1	-2	0	6
Cc1nc(C)c(-c2csc(Nc3ccc(F)cc3)n2)s1	0	15*	1	2	1
COc1ccc(CCN=C(N)NS(=O)(=O)c2ccc3ccccc3c2)cc1	-5	18*	3	1	-10
COc1ccc(-c2nn(-c3ccccc3)cc2/C=N/n2cnnc2)cc1OC	-1	0	0	1	6
CN(CCc1ccccc1)C(C(=O)Nc1ccc2c(c1)OCCO2)C1CC1 (configuration not stated)	/	/	-2	0	/
Cc1ccc(C(=O)N2CCN(c3ccc(NC(=O)c4cc(C)cc(C)c4)cc3)CC2)cc1	/	13*	0	0	/
COc1cc(F)ccc1-c1cc(C(=O)NCc2ccc(C(F)(F)F)cc2)[nH]n1	/	/	0	0	/
O=C(CN(Cc1cccs1)S(=O)(=O)c1ccc(S(=O)(=O)NC2CCCCC2)cc1)Nc1ccccc1	5	13*	21	1	3
CC(C)(C)NC(=O)C(C1CC1)n1c(=O)c(-c2ccccc2)nc2ccccc21 (configuration not stated)	/	/	1	0	/
COc1ccc(N=c2oc3cc(O)ccc3cc2C(=O)Nc2ccccn2)cc1OC	6	15*	24	-1	4
CCCCCCn1c(=O)n2n(c1=O)C[C@]1(OC(=O)NCc3ccco3)CN(S(=O)(=O)c3ccc(C)cc3)C[C@]1(O)C2	/	/	0	0	/
CCC(=O)N1CCCC(C)(C(=O)Nc2ccc(C)c(C)c2)C1 (configuration not stated)	/	/	2	0	/
COC(=O)c1cc(S(=O)(=O)N2CCN(c3ccc([N+](=O)[O-])cc3)CC2)c[nH]1	-9	207*	0	0	-18
COc1cccc(-c2nn(-c3ccc(C)cc3)cc2C(=O)N(C)CC(=O)Nc2cccc(F)c2)c1	-5	13*	0	0	8
Cc1cccc(NC(=O)CN(C)S(=O)(=O)c2ccc3c(c2)n(C)c(=O)c(=O)n3C)c1C	-6	13*	-1	0	10
SMILES	procasp7 counter	GRIN3A LBD mod	MPTP inh	aDG glyco act	proCasp3 act
Cc1onc(-c2c(F)cccc2Cl)c1C(=O)Nc1ccc(Cl)c(S(=O)(=O)N(C)C)c1	-8	-2	-2	0	-12
COc1cccc(N=Nc2c(N)[nH]n3c(=O)cc(-c4ccccc4)nc23)c1	7	1	-1	0	1
CCOC(=O)Cc1csc(NC(=O)NC2(C(F)(F)F)Oc3cc(Cl)c(Cl)cc3O2)n1	-2	11*	6	0	-3
NS(=O)(=O)c1ccc2nc(NC(=O)c3ccc4ncsc4c3)sc2c1	4	30*	0	0	3
O=C(Nc1ccc2c(c1)OCCO2)C1C(=O)Nc2ccccc2C(=O)N1C1CCCCC1 (configuration not stated)	/	/	0	0	/
CC(=O)N1CCN(c2ccc(NC(=O)c3ccc(Cl)c([N+](=O)[O-])c3)cc2)CC1	7	15*	0	0	-1

Source: PubChem BioAssay (several laboratories)
